The values below come from ChEMBL document CHEMBL1124645, “Minimum-structure enkephalin analogues incorporating L-tyrosine, D(or L)-phenylalanine, and a diamine spacer” (J Med Chem, 1989).

The structures appear in SMILES notation.

For orientation: Inhibition means the percentage by which the read-out fell short of the control. By inhibition is commonly meant how much of the control response was suppressed.

The species entered for assay [1] is Cavia porcellus. In words: Ability to display a naloxone-reversible inhibition of electrically induced contractions in GPI in the presence of 1.0 uM bestatin at concentration 10 e-6 M. It counts as functional.
For assay [2], the species on record is Cavia porcellus. In words: Inhibitory activity in guinea pig ileum tissue in the absence and presence of 10 nM naloxone. Type of assay: functional.
The species named for assay [3] is Cavia porcellus. In words: Ability to display a naloxone-reversible inhibition of electrically induced contractions in GPI by Morphine at 0.1 uM. Type of assay: functional. In short, it runs like this: (§1)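 Hartley male guinea pigs (400–450 g); 3–4-cm segments of terminal ileum in a 3.5-mL Krebs bath at 37 ± 0.5 °C, gassed with 95% O2-5% CO2. […] Each was tested at least twice per preparation. Results are the average of at least three ilea from different animals.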

The species named for assay [4] is Cavia porcellus. In words: Ability to display a naloxone-reversible inhibition of electrically induced contractions in GPI by Morphine at 0.5 uM. Type of assay: functional.
For assay [5], the species on record is Cavia porcellus. Put plainly: Percentage inhibition of compound against morphine at 10 e-7 M in guinea pig ileum tissue. Type of assay: functional. In short, it runs like this: as §1
For assay [6], the species on record is Cavia porcellus. In words: Ability to display a naloxone-reversible inhibition of electrically induced contractions in GPI in the presence of 1 uM bestatin at concentration 2 uM.

For `CC(=O)N[C@H](Cc1ccccc1)C(=O)NCCC(C)(C)NC(=O)C(N)Cc1ccc(O)cc1` (some centres not stated), the Inhibition in assay [1] stood at 53%. Moreover, in assay [2], the Ke was determined as 3.3 nM. In assay [3], this molecule yielded an Inhibition of 40% and a Relative potency of 0.22.

Regarding `N[C@@H](Cc1ccccc1)C(=O)NCCNC(=O)[C@@H](N)Cc1ccc(O)cc1`, the Inhibition is given as 12% in assay [1] and 49.5% in assay [4].

In the case of `CC(=O)N[C@H](Cc1ccccc1)C(=O)NCC(C)(C)NC(=O)C(N)Cc1ccc(O)cc1` (some centres not stated), in assay [1], the Inhibition is on record as 91.5%. Besides, in assay [2], the Ke worked out at 4.2 nM. Further, 0.1 µM produced 43.5% inhibition in assay [5]. The same molecule came in with a Relative potency in assay [3] of 21.2.

In the case of `CC(=O)NC(Cc1ccccc1)C(=O)NCCNC(=O)C(N)Cc1ccc(O)cc1` (stereo in doubt), in assay [1], the Inhibition stood at 10%. For the same molecule, at 0.1 µM the inhibition in assay [5] was 49.5%.

For the molecule `CC(=O)NC(Cc1ccccc1)C(=O)NC(C)(C)CNC(=O)C(N)Cc1ccc(O)cc1` (stereo in doubt), in assay [1], the Inhibition was found to be 16.3%. In assay [5], the inhibition at 0.1 µM came to 47%.

As to `CC(=O)NC(Cc1ccccc1)C(=O)NCCC(C)(C)NC(=O)C(N)Cc1ccc(O)cc1` (stereo in doubt), the values for the Inhibition in assay [1] and in assay [3] were 50.5% and 47%, respectively. The Ke in assay [2] stood at 2.1 nM. The Relative potency in assay [3] was 0.052.

For `CC(=O)N[C@H](Cc1ccccc1)C(=O)NCCCNC(=O)C(N)Cc1ccc(O)cc1` (some centres not stated), the Inhibition in assay [1] turned out to be 29.5%. Further, in assay [2], the Ke is given as 4.4 nM. In assay [3], the Inhibition was determined as 47% and the Relative potency worked out at 0.0077.

Take `N[C@H](Cc1ccccc1)C(=O)NCCNC(=O)[C@@H](N)Cc1ccc(O)cc1`: in assay [1], the Inhibition was 8%. In assay [5], this molecule had an inhibition at 0.1 µM of 49.5%.

For `CC(=O)NC(Cc1ccccc1)C(=O)NCC(C)(C)NC(=O)C(N)Cc1ccc(O)cc1` (stereo in doubt), in assay [1], the Inhibition came to 79.3%. Moreover, the Ke in assay [2] is given as 1.4 nM. In addition, the inhibition at 0.1 µM in assay [5] stood at 47%. Moreover, the Relative potency in assay [3] came out at 10.

On to `CC(=O)N[C@H](Cc1ccccc1)C(=O)NCCNC(=O)C(N)Cc1ccc(O)cc1` (some centres not stated), for which the Inhibition in assay [1] was 89.5%. In addition, the Ke in assay [2] was 4 nM. In assay [5], this molecule displayed an inhibition at 0.1 µM of 40%. The Relative potency in assay [3] was found to be 1.6.

With `CC(=O)N[C@H](Cc1ccccc1)C(=O)NC(C)(C)CNC(=O)C(N)Cc1ccc(O)cc1` (some centres not stated), the Inhibition in assay [1] is on record as 42.5%. Moreover, at 0.1 µM the inhibition in assay [5] was 40%. In assay [3], this molecule gave a Relative potency of 0.27.

Take `CC(=O)NC(Cc1ccccc1)C(=O)NCCCNC(=O)C(N)Cc1ccc(O)cc1` (stereo in doubt): the Inhibition in assay [1] is 5%; in assay [6], 8%.
